According to ChEMBL document CHEMBL1123895, “Synthesis and anti-HIV activity of various 2'- and 3'-substituted 2',3'-dideoxyadenosines: a structure-activity analysis” (1987):

Experiments:
MT4 [1] = assay: (§1) Anti-HIV activity was determined as dose required to protect 50% of the HIV-infected MT-4 cells against destruction; format: functional, Homo sapiens; settings: read-out: ED50 (the source's name)
Summary of the method: (§2)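 MT-4 cells infected with HIV at 10 CCID50 per well, incubated 5 days with a range of compound concentrations. Viable cells counted in a blood cell counting chamber after trypan blue staining.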

[2] = Selectivity ratio CD50 to ED50; format: functional
Summary of the method: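 Ratio of CD50 to ED50. CD50 is from uninfected MT-4 cells and ED50 from MT-4 cells infected with HIV at 10 CCID50 per well. Both are read after 5 days with compound by trypan blue viable cell counting in a blood cell counting chamber.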

MT4 [3] = assay: Cytotoxicity was determined as the dose required to reduce the viability of uninfected MT-4 cells by 50%; format: functional; settings: Homo sapiens, read-out: CD50 (the source's name)
Summary of the method: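 Mock-infected MT-4 cells incubated 5 days with a range of compound concentrations. Viable cells counted in a blood cell counting chamber after trypan blue staining.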

MT4 [4] = assay: as §1; format: functional; settings: Homo sapiens, read-out: ED50 (the source's name); summary of the method: as §2

Row | SMILES | EC50 (MT4 [1]; Homo sapiens, MT4) [µM] | Ratio [2] | CC50 (MT4 [3]) [µM] | EC50 (MT4 [1]) [µM] | EC50 (MT4 [4]) [µM]
1 | Cc1cn([C@H]2C[C@H](N=[N+]=[N-])[C@@H](CO)O2)c(=O)[nH]c1=O [ZIDOVUDINE] | 0.006 | 666 | 4 | – | –
2 | [N-]=[N+]=N[C@H]1C[C@@H](CO)O[C@H]1n1cnc2c(N)ncnc21 | 55 | 11.4 | 625 | – | –
3 | Nc1ncnc2c1ncn2[C@H]1C[C@H](F)[C@@H](CO)O1 (stereo in doubt; 12) [listing 1 of 2 here] | – | – | – | 50 | –
4 | Nc1ncnc2c1ncn2[C@@H]1O[C@H](CO)C[C@@H]1F [LODENOSINE] | 35 | > 18 | > 625 | – | –
5 | Nc1ncnc2c1ncn2[C@H]1CC[C@@H](CO)O1 | 6.2 | 148 | 889 | – | –
6 | Nc1ncnc2c1ncn2[C@H]1C[C@H](F)[C@@H](CO)O1 (stereo in doubt; 12) [listing 2 of 2 here] | – | 11.1 | – | – | –
7 | Nc1ncnc2c1ncn2[C@H]1C[C@H](F)[C@@H](CO)O1 (stereo in doubt; 13) [listing 1 of 2 here] | – | – | > 625 | 221 | –
8 | Nc1ncnc2c1ncn2[C@H]1C=C[C@@H](CO)O1 | > 25 | < 1.2 | 34 | – | –
9 | Nc1ncnc2c1ncn2[C@@H]1O[C@H](CO)C[C@H]1F | – | – | > 625 | – | > 625
10 | [N-]=[N+]=N[C@@H]1C[C@@H](CO)O[C@H]1n1cnc2c(N)ncnc21 | – | > 2.9 | > 625 | – | 215
11 | Nc1ncnc2c1ncn2[C@H]1C[C@H](F)[C@@H](CO)O1 (stereo in doubt; 13) [listing 2 of 2 here] | – | > 2.8 | – | – | –
